Test results reported in ChEMBL document CHEMBL3808290, “Discovery of Potent, Orally Bioavailable Inhibitors of Human Cytomegalovirus” (ACS Med Chem Lett, 2016).
In brackets after ≈: the same amount, converted by molar mass.

Legend:
[1] = Half life of compound in human liver microsomes; assay type: ADME
[2] = Cytotoxicity against human MRC5 cells; assay type: cell-based
[3] = tested on: Human betaherpesvirus 5; experiment: Antiviral activity against HCMV AD169 infected in human MRC5 cells by CPE assay; assay type: functional, organism-based; settings: Human betaherpesvirus 5, AD169, MRC5
Outline: (§1)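 MRC-5 fibroblasts were infected with HCMV and inhibition was read as protection from virus-induced cytopathic effect. EC50 is the half-maximal effect concentration, averaged over at least duplicate experiments, each run in triplicate.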

[4] = tested on: Human betaherpesvirus 5; experiment: Antiviral activity against HCMV AD169 assessed as inhibition of viral infection in human MRC5 cells by RT-qPCR method; assay type: functional, organism-based; settings: Human betaherpesvirus 5, AD169, MRC5
Outline: (§2)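 Infected cells were treated with compound added at the same time as virus, so only a single cycle of viral replication is scored. Viral replication was read by RT-qPCR and EC50 was taken as the half-maximal effect concentration. Each value is at least the mean of duplicate experiments, each run in triplicate.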

[5] = Solubility of the compound at pH 6.8; assay type: physicochemical; settings: buffer
[6] = target: Cytochrome P450 3A4 (Homo sapiens, UniProt P08684); experiment: Inhibition of CYP3A4 (unknown origin); assay type: ADME
[7] = target: Cytochrome P450 2C9 (Homo sapiens, UniProt P11712); experiment: Inhibition of CYP2C9 (unknown origin); assay type: ADME
[8] = tested on: Salmonella typhimurium; experiment: Genotoxicity in Salmonella typhimurium by Ames test; assay type: toxicity, organism-based; settings: salmonella enterica subsp. enterica serovar typhimurium
[9] = tested on: Liver microsome; experiment: Metabolic stability in human liver microsomes assessed as compound hydrolysis in absence of NADPH
[10] = tested on: Human betaherpesvirus 5; experiment: Antiviral activity against HCMV VR1814 infected in human ARPE19 cells after 72 hrs by cell-to-cell spread assay; assay type: functional, organism-based; settings: Human betaherpesvirus 5, VR1814, ARPE-19, 72 h
Outline: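 ARPE-19 cells were infected and replication ran for 24 h. Medium and free virus were then removed, and Cytogam neutralizing antibody plus fresh medium were added. After 48 h, allowing one full replication cycle, compounds were added. After a further 72 h, infected nuclei were stained with fluorescent anti-IE1 antibody and clusters imaged. IC50 came from dose-response curves, averaging at least duplicate experiments run in triplicate.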

[11] = tested on: Human betaherpesvirus 5; experiment: Antiviral activity against HCMV VR1814 assessed as inhibition of viral infection in human MRC5 cells by RT-qPCR method; assay type: functional, organism-based; settings: Human betaherpesvirus 5, VR1814, MRC5; outline: as §2
[12] = Volume of distribution at steady state in rat; assay type: ADME, organism-based; settings: in vivo, read-out: Vdss
[13] = tested on: Human betaherpesvirus 5; experiment: Antiviral activity against HCMV TR assessed as inhibition of viral infection in human MRC5 cells by RT-qPCR method; assay type: functional, organism-based; settings: Human betaherpesvirus 5, TR; outline: as §2
[14] = Half life of compound in rat; assay type: ADME, organism-based; settings: in vivo
[15] = Oral bioavailability in rat; assay type: ADME, organism-based; settings: in vivo
[16] = target: Cytochrome P450 2D6 (Homo sapiens, UniProt P10635); experiment: Inhibition of CYP2D6 (unknown origin); assay type: ADME
[17] = target: T1, Cytochrome P450 2C8 (Homo sapiens, UniProt P10632); experiment: Inhibition of CYP2C8 (unknown origin); assay type: ADME
T1 sequence (P10632 whole entry): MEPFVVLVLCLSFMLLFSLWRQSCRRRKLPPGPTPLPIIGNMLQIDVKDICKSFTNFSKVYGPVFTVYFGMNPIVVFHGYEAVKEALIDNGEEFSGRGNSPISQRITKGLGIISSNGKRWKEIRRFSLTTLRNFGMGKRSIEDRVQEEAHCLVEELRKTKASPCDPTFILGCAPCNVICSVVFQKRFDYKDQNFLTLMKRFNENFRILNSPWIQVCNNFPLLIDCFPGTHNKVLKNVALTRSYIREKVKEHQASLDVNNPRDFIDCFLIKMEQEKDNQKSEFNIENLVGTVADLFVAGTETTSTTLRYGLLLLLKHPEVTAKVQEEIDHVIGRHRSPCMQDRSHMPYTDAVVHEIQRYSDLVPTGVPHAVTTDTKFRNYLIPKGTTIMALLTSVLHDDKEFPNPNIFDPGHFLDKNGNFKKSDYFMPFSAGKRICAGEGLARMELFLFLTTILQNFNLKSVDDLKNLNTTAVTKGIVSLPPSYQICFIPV

[18] = tested on: Human betaherpesvirus 5; experiment: Antiviral activity against HCMV TB40 assessed as inhibition of viral infection in human MRC5 cells by RT-qPCR method; assay type: functional, organism-based; settings: Human betaherpesvirus 5, TB40, MRC5; outline: as §2
[19] = tested on: Human betaherpesvirus 5; experiment: Antiviral activity against HCMV VR1814 assessed as inhibition of viral infection in human ARPE19 cells by RT-qPCR method; assay type: functional, organism-based; settings: Human betaherpesvirus 5, VR1814, ARPE-19; outline: as §2
[20] = Apparent permeability across apical to basolateral side in human Caco2 cells; assay type: ADME, cell-based; settings: Caco-2
[21] = tested on: Human betaherpesvirus 5; experiment: Antiviral activity against HCMV TR infected in human MRC5 cells by CPE assay; assay type: functional, organism-based; settings: Human betaherpesvirus 5, TR; outline: as §1

Chain of Cytochrome P450 2C9 (P11712 whole entry): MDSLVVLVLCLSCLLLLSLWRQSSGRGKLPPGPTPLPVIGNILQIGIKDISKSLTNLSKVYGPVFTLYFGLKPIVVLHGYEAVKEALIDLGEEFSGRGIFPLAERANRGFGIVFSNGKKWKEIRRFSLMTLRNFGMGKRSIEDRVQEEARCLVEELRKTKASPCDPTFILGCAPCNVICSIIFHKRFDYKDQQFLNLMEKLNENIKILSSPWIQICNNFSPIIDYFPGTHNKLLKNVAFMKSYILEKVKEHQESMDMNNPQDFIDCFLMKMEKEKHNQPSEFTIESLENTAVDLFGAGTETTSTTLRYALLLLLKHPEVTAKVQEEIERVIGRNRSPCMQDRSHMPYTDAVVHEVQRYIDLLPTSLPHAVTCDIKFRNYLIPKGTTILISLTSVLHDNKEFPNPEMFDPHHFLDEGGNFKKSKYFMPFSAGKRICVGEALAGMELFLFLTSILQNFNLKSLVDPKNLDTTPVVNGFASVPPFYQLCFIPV
Chain of Cytochrome P450 3A4 (P08684 whole entry): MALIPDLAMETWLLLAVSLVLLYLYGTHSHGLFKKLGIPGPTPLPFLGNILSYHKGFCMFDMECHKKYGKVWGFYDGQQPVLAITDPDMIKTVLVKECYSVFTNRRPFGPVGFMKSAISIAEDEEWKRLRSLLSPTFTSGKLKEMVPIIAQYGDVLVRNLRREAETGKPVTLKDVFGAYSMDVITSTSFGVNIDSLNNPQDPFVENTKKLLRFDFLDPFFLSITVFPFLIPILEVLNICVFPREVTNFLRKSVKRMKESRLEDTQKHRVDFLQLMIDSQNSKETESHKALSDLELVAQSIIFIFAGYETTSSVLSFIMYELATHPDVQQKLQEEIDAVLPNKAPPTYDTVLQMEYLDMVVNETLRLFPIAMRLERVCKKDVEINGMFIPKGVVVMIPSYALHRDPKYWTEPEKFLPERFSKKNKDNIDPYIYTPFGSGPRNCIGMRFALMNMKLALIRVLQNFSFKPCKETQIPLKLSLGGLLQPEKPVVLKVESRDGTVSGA
Chain of Cytochrome P450 2D6 (P10635 whole entry): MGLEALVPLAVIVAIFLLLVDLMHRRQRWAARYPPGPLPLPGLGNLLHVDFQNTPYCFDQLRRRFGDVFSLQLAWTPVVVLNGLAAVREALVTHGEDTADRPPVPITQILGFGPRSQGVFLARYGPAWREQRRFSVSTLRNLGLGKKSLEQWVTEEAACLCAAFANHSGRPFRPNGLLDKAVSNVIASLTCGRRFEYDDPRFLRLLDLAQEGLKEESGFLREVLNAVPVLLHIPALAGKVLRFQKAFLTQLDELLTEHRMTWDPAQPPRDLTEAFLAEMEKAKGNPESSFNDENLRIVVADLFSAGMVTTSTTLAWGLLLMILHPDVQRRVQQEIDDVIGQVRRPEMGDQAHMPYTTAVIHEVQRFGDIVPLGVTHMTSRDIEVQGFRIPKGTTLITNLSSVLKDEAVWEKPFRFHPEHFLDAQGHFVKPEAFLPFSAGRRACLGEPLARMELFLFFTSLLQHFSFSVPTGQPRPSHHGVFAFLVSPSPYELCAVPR

Compound | half-life [1] [h] | CC50 [2] [nM] | EC50 [3] [nM] | EC50 [4] [nM] | solubility [5] [µg/mL] | IC50 [6] [nM] | IC50 [7] [nM] | Activity [8] | Stability [9] | other results
O=C(Nc1ccc(/N=C(\S)Nc2cc(C(F)(F)F)cc(C(F)(F)F)c2)cc1)c1csnn1 | 1.83 | 36000 | 250 |  |  |  |  |  |  | 
CC(C)CC(O)(c1cccc(C(F)(F)F)c1)c1nc(-n2ccc(NC(=O)c3cscn3)cc2=O)c[nH]1 (stereo unspecified) | 0.267 |  |  | 28 | < 0.1 | > 30000 | 150 |  |  | 
O=C(Nc1ccc2nc(NCc3cc(C(F)(F)F)cc(C(F)(F)F)c3)sc2c1)c1cscn1 |  | > 57000 | 430 |  |  |  |  | Toxic | Unstable | 
O=C(Nc1ccc2nc(Cc3cc(C(F)(F)F)cc(C(F)(F)F)c3)[nH]c2c1)c1cscn1 |  | > 57000 | 2300 |  |  |  |  | Toxic | Stable | 
CC(O)(c1cccc(C(F)(F)F)c1)c1nc(-n2ccc(NC(=O)c3cscn3)cc2=O)c[nH]1 (stereo unspecified) | > 2 |  |  | 540 | 76 (≈ 160 µM) | > 30000 | 3000 |  |  | EC50 [10]: 800 nM; EC50 [11]: 910 nM; Vd [12]: 2.5 L; EC50 [13]: 470 nM; half-life [14]: 1.9 h; bioavailability [15]: 72%; IC50 [16]: 17000 nM; IC50 [17]: 4700 nM; EC50 [18]: 250 nM; EC50 [19]: 1700 nM
O=C(Cc1ccc(NC(=O)c2cscn2)cn1)Nc1cc(C(F)(F)F)cc(C(F)(F)F)c1 |  | > 57000 | 540 |  |  |  |  | Toxic | Stable | 
CC(c1cccc(C(F)(F)F)c1)n1cnc(-n2ccc(NC(=O)c3cscn3)cc2=O)c1 (stereo unspecified) |  |  |  | 2400 | < 0.1 |  | 2100 |  |  | IC50 [17]: 1700 nM
COc1cccc(C(=O)Nc2ccc(NC(=O)c3ccco3)cc2)c1 | 0.2 | > 82000 | 4000 | 2500 | 1.9 (≈ 5.65 µM) | > 30000 |  |  |  | Papp A→B [20]: 11 ×10⁻⁶ cm/s; IC50 [16]: > 30000 nM; EC50 [21]: 8200 nM
O=C(Nc1ccc(NC(=O)c2ccco2)cc1)c1cccnc1 |  | > 57000 | 38000 |  |  |  |  |  |  | 
COc1cccc(C(=O)Nc2ccc(NC(=O)c3ccco3)cc2)c1F |  | > 57000 | 8000 |  |  |  |  |  |  | 
O=C(Nc1ccc(-c2c[nH]c(-c3cc(C(F)(F)F)cc(C(F)(F)F)c3)n2)cc1)c1cscn1 |  | 7800 | 130 |  |  |  |  | Toxic | Unstable | 
COc1cccc(C(=O)Nc2ccc(NC(=O)c3cscn3)cc2)c1 | 0.367 | > 57000 | 640 |  |  |  |  |  |  | 
O=C(Cc1ccc(NC(=O)c2cscn2)cc1)Nc1cc(C(F)(F)F)cc(C(F)(F)F)c1 |  | 36000 | 130 |  |  |  |  | Toxic | Unstable | 
COc1cccc(C(=O)Nc2ccc(NC(=O)c3csnn3)cc2)c1 | 0.567 | > 57000 | 3000 |  |  |  |  |  |  | 
Cc1ccc(C(C)(O)c2nc(-n3ccc(NC(=O)c4cscn4)cc3=O)c[nH]2)cc1 (stereo unspecified) | 1.2 |  |  | 1900 | 16 (≈ 38 µM) | > 30000 | 14000 |  |  | IC50 [17]: 18000 nM
O=C(Cc1ccc(NC(=O)c2cscn2)nc1)Nc1cc(C(F)(F)F)cc(C(F)(F)F)c1 |  | > 57000 | 440 |  |  |  |  | Toxic | Stable | 
O=C(Nc1ccc(NC(=O)c2ccco2)cc1)c1cccc(Cl)c1 | 0.233 | > 57000 | 1100 |  |  |  |  |  |  | 
O=C(Nc1ccc(NC(=O)c2ccco2)cc1)c1ccc(Cl)c(C(F)(F)F)c1 | 0.233 | > 57000 | 340 |  |  |  |  |  |  | 
O=C(Cc1cc(C(F)(F)F)cc(C(F)(F)F)c1)Nc1ccc(NC(=O)c2cscn2)cc1 | 1.57 | > 57000 | 220 |  |  |  |  | Toxic | Unstable | 
O=C(Cn1ccc(NC(=O)c2cscn2)cc1=O)Nc1cc(C(F)(F)F)cc(C(F)(F)F)c1 |  | 28000 | 440 |  |  |  |  | Non-toxic | Stable | 
O=C(Nc1ccn(-c2c[nH]c(C(O)c3cccc(C(F)(F)F)c3)n2)c(=O)c1)c1cscn1 (stereo unspecified) | > 2 |  |  | 470 |  | > 30000 | 7300 |  |  | IC50 [17]: 4300 nM
O=C(Nc1ccn(-c2cn(Cc3cccc(C(F)(F)F)c3)cn2)c(=O)c1)c1cscn1 | > 2 |  |  | > 5800 | < 0.16 | 1900 | 2100 |  |  | 
O=C(Cc1cc(C(F)(F)F)cc(C(F)(F)F)c1)Nc1ccc2nc(NC(=O)c3cscn3)sc2c1 |  | > 57000 | 250 |  |  |  |  | Toxic | Stable | 
CC(C)OC(c1cccc(C(F)(F)F)c1)c1nc(-n2ccc(NC(=O)c3cscn3)cc2=O)c[nH]1 (stereo unspecified) | > 2 |  |  | 110 | < 0.1 | > 30000 | 1400 |  |  | IC50 [17]: 180 nM
COc1cccc(C(=O)Nc2ccc(NC(=O)c3cncnc3)cc2)c1 |  | > 57000 | > 57000 |  |  |  |  |  |  | 
CC(c1cccc(C(F)(F)F)c1)c1nc(-n2ccc(NC(=O)c3cscn3)cc2=O)c[nH]1 (stereo unspecified) | > 2 |  |  | 150 | < 0.1 | > 30000 | 31 |  |  | 
COc1cccc(C(=O)Nc2ccc(NC(=O)c3cocn3)cc2)c1 | 1.63 | > 57000 | 4400 |  |  |  |  |  |  | 
Cc1cccc(C(C)(O)c2nc(-n3ccc(NC(=O)c4cscn4)cc3=O)c[nH]2)c1 (stereo unspecified) |  |  |  | 3600 | 63 (≈ 149 µM) | > 30000 | 13000 |  |  | IC50 [17]: 21000 nM
